T cruzi intra: inhibitors of intracellular Trypanosoma cruzi; intracellular Trypanosoma cruzi in host cells, plate reader; activity score (inhibition), % at 5.01 µM; AID 651903; 22,000 tested, 4.9% active; in the data active = activity score above about 55%; inconclusive = no clear call, values can overlap the other calls;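 note: parasites and compound incubated about four days before reading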
A1 apoptosis 2: blocks A1, raising caspase activity. MEF A1-2A-BIM cells, caspase-Glo luminescence, 3 h; percent of clofoctol response, DMSO zero. caspase activation, % (no concentration beside the values). 24,000 tested, under 10 active. AID 2465; in the data active = caspase activation above about 5.9%; inconclusive = no clear call, values can overlap the other calls; inactive = below about 2.2%
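Material: mouse embryonic fibroblasts co-expressing A1 and BIM (A1-2A-BIM), primed for A1 dependence / Quantity: 2500 cells/well / Buffer or medium: RPMI-1640 growth medium with 10% FBS / Doses: 50 nL compound per well, pinned / Schedule: 3 h compound exposure at 37 °C / Signal: Caspase-Glo luminescence (DEVD substrate) / Measure: Caspase-3/7 activation, seen as rise in luminescence signal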
INS-1E rescue: rescue of cytokine-induced death in INS-1E beta cells. AID 488910. protection from cytokine-induced ATP loss, % at 10 µM. 20,000 tested, 0.1% active. INS-1E cytokine-induced death, ATP luminescence, 48 h; normalised: neutral wells 0, positive control 100;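 active = mean replicate protection from cytokine-induced ATP loss at least 50% and at least 75% of replicates each reaching 50%; inconclusive = meets only one of the two criteria, mean or replicate share; inactive = fails both the mean and replicate share criteria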
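Material: INS-1E rat cells; Quantity: 8000 cells/well; Buffer or medium: phenol-red-free RPMI with 5% fetal bovine serum; Probe or stimulus: cytokine cocktail of IFN-γ, TNF-α and IL-1β; Compound dosing: single test concentration per compound, delivered by pin transfer; Incubation: 48 h co-treatment, 10 min post-lysis read; Signal: CellTiter-Glo luminescence.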
Each line names hits and unclear results; the compound was inactive in the other large screens. The sample as a whole holds a higher share of hits than the screen did.

COc1ccc(S(=O)(=O)N(C)C[C@@H]2Oc3c(NC(=O)Nc4c(C)noc4C)cccc3C(=O)N([C@H](C)CO)C[C@H]2C)cc1	none
Cc1ccc(S(=O)(=O)N(C)C[C@@H]2Oc3ncc(C#Cc4ccc(C(F)(F)F)cc4)cc3C(=O)N([C@H](C)CO)C[C@@H]2C)cc1	T cruzi intra 89
COc1cc(/C=N/NC(=O)c2ccccc2O)c(Br)cc1O	none
Cc1ccc(S(=O)(=O)Nc2ccc3c(c2)C(=O)N([C@H](C)CO)C[C@H](C)[C@H](CN(C)S(=O)(=O)c2ccc(Cl)cc2)O3)cc1	T cruzi intra 47 (no result: A1 apoptosis 2, INS-1E rescue)
O=C(N/N=C/c1c(O)ccc2ccccc12)c1ccccc1O	none (no result: T cruzi intra, INS-1E rescue)
C[C@@H]1CN([C@@H](C)CO)C(=O)c2cccc(NC(=O)c3nc4ccccc4s3)c2O[C@H]1CN(C)Cc1ccc(C(=O)Nc2ccccc2N)cc1	T cruzi intra 70 (no result: A1 apoptosis 2)
COC(=O)CCCCCCC(=O)N/N=C/c1ccc(OC)c(O)c1	none
C[C@@H]1CN([C@H](C)CO)C(=O)Cc2cc(NC(=O)Nc3ccc(F)cc3)ccc2O[C@H]1CN(C)Cc1ccc(Oc2ccccc2)cc1	T cruzi intra inconclusive (no result: A1 apoptosis 2)
C[C@H](CO)N1C[C@H](C)[C@@H](CN(C)Cc2ccc(C(F)(F)F)cc2)Oc2ccc(NS(=O)(=O)c3cccs3)cc2C1=O	T cruzi intra 60
C[C@H]1CN([C@@H](C)CO)C(=O)c2cc(NC(=O)Nc3ccccc3)ccc2O[C@H]1CN(C)Cc1ccc(C(=O)Nc2ccccc2N)cc1	none (no result: A1 apoptosis 2)
C[C@H]1CN([C@@H](C)CO)C(=O)c2cccc(NC(=O)c3ccncc3)c2O[C@H]1CN(C)Cc1ccccc1	T cruzi intra 81 (no result: A1 apoptosis 2)
COc1ccc(S(=O)(=O)N(C)C[C@H]2Oc3ccc(NS(=O)(=O)c4ccc(Cl)cc4)cc3CC(=O)N([C@H](C)CO)C[C@@H]2C)cc1	none (no result: T cruzi intra, INS-1E rescue)
C[C@@H]1CN([C@H](C)CO)C(=O)c2cccc(NC(=O)c3nc4ccccc4s3)c2O[C@@H]1CN(C)Cc1ccc(-c2ccccc2)cc1	none
O=C(CCCCC(=O)N/N=C/c1cccnc1Br)NO	none (no result: T cruzi intra, INS-1E rescue)
C[C@H](CO)N1C[C@H](C)[C@@H](CN(C)S(=O)(=O)c2ccc(Cl)cc2)Oc2ccc(NS(=O)(=O)c3ccc(Cl)cc3)cc2C1=O	none
C[C@H](CO)N1C[C@H](C)[C@@H](CN(C)Cc2ccc(C(F)(F)F)cc2)Oc2ccc(NC(=O)Cc3cn(C)c4ccccc34)cc2CC1=O	none (no result: T cruzi intra, INS-1E rescue)
C[C@H]1CN([C@@H](C)CO)C(=O)Cc2cc(NC(=O)Cc3cn(C)c4ccccc34)ccc2O[C@@H]1CN(C)Cc1ccc(Oc2ccccc2)cc1	none (no result: A1 apoptosis 2)
C[C@H](CO)N1C[C@H](C)[C@H](CN(C)Cc2ccc(Oc3ccccc3)cc2)Oc2ccc(NC(=O)Cc3cn(C)c4ccccc34)cc2CC1=O	none (no result: A1 apoptosis 2)
O=C(CCCCCCC(=O)Nc1ccccc1O)N/N=C/[C@@H](O)[C@H](O)[C@H](O)CO	none
O=C(N/N=C/c1ccc(OCCO)cc1)c1ccccc1O	none
Cc1ccc(S(=O)(=O)Nc2ccc3c(c2)CC(=O)N([C@H](C)CO)C[C@@H](C)[C@H](CN(C)Cc2ccc(C(=O)Nc4ccccc4N)cc2)O3)cc1	none (no result: A1 apoptosis 2)
Cc1ccc(S(=O)(=O)Nc2ccc3c(c2)CC(=O)N([C@H](C)CO)C[C@H](C)[C@H](CN(C)Cc2ccc(Cl)c(Cl)c2)O3)cc1	none
COc1cccc(S(=O)(=O)N(C)C[C@@H]2Oc3ncc(C#Cc4ccc(C(F)(F)F)cc4)cc3C(=O)N([C@H](C)CO)C[C@@H]2C)c1	T cruzi intra 89 (no result: A1 apoptosis 2, INS-1E rescue)
COc1ccc(CN(C)C[C@H]2Oc3ccc(NC(=O)C4CCCCC4)cc3CC(=O)N([C@H](C)CO)C[C@H]2C)cc1	none
NC(=O)COc1ccc(/C=N/NC(=O)c2ccccn2)cc1	none
C[C@@H]1CN([C@H](C)CO)C(=O)Cc2cc(NC(=O)Nc3ccc(C(F)(F)F)cc3)ccc2O[C@H]1CN(C)CC1CCCCC1	T cruzi intra 82.8 (no result: A1 apoptosis 2)
COC(=O)C1=C/c2ccccc2C(C2CC2)N(C)/C=C\1C(=O)OC (configuration not stated)	none (no result: T cruzi intra, INS-1E rescue)
C[C@@H]1CCCCO[C@H](CN(C)Cc2ccc(C(=O)Nc3ccccc3N)cc2)[C@@H](C)CN([C@H](C)CO)C(=O)c2cc(NS(=O)(=O)c3ccc(Cl)cc3)ccc2O1	T cruzi intra 78 (no result: A1 apoptosis 2)
O=C(CCCCCCC(=O)Nc1ccccc1O)N/N=C/c1cccnc1Br	none (no result: A1 apoptosis 2)
Cc1ccc(S(=O)(=O)Nc2ccc3c(c2)CC(=O)N([C@H](C)CO)C[C@H](C)[C@H](CN(C)Cc2ccc(-c4ccccc4)cc2)O3)cc1	none (no result: A1 apoptosis 2)
C[C@@H]1CN([C@H](C)CO)C(=O)Cc2cc(NC(=O)Cc3cn(C)c4ccccc34)ccc2O[C@H]1CN(C)Cc1ccc(C(F)(F)F)cc1	T cruzi intra 63
C[C@H]1CN([C@@H](C)CO)C(=O)c2cccc(NC(=O)NC3CCCCC3)c2O[C@@H]1CN(C)Cc1ccc(-c2ccccc2)cc1	none
C[C@H]1CN([C@@H](C)CO)C(=O)Cc2cc(NS(=O)(=O)c3cccs3)ccc2O[C@@H]1CN(C)Cc1ccc(-c2ccccc2)cc1	T cruzi intra 56.3
Cc1ccc(S(=O)(=O)Nc2ccc3c(c2)CC(=O)N([C@@H](C)CO)C[C@H](C)[C@@H](CN(C)Cc2ccc(Cl)c(Cl)c2)O3)cc1	T cruzi intra 75.3
Cc1ccsc1/C=N/NC(=O)CCCCCCC(=O)Nc1ccccc1O	none
C[C@H](CO)N1C[C@H](C)[C@H](CN(C)S(=O)(=O)c2cccs2)Oc2ncc(C#Cc3ccc(C(F)(F)F)cc3)cc2C1=O	T cruzi intra 87.0
C[C@@H]1CCCCO[C@@H](CN(C)CC2CCCCC2)[C@H](C)CN([C@@H](C)CO)C(=O)c2cc(NC(=O)Nc3cccc4ccccc34)ccc2O1	none (no result: T cruzi intra, INS-1E rescue)
C[C@H]1CN([C@@H](C)CO)C(=O)c2cccc(NC(=O)Nc3ccc4c(c3)OCO4)c2O[C@@H]1CN(C)Cc1ccc(C(=O)Nc2ccccc2N)cc1	T cruzi intra 68
NC(=O)COc1ccc(/C=N/NC(=O)CCCCC(=O)NO)cc1	none
C[C@H](CO)N1C[C@H](C)[C@H](CN(C)Cc2ccc(Cl)c(Cl)c2)Oc2ccc(NS(=O)(=O)c3ccc(F)cc3)cc2CC1=O	T cruzi intra 57.2 (no result: A1 apoptosis 2)
C[C@H](CO)N1C[C@H](C)[C@H](CN(C)Cc2ccc(Cl)c(Cl)c2)Oc2ccc(NC(=O)Cc3cn(C)c4ccccc34)cc2CC1=O	none
C[C@H]1CN([C@@H](C)CO)C(=O)Cc2cc(NC(=O)Nc3ccc(C(F)(F)F)cc3)ccc2O[C@H]1CN(C)CC1CC1	none
COCC1=C([C@H](O)CCc2ccccc2)[C@H](CO)[C@@H]2C(=O)N(Cc3ccccc3)C(=O)[C@@H]2C1	none (no result: T cruzi intra, INS-1E rescue)
C[C@@H]1CN([C@@H](C)CO)C(=O)c2cc(NC(=O)Nc3ccc(C(F)(F)F)cc3)ccc2O[C@H]1CN(C)S(=O)(=O)c1cccs1	T cruzi intra 71
C[C@H]1CCCCO[C@H](CN(C)C(=O)Nc2ccc(C(F)(F)F)cc2)[C@@H](C)CN([C@@H](C)CO)C(=O)c2cc(NC(=O)Cc3ccccc3)ccc2O1	none (no result: T cruzi intra, INS-1E rescue)
C[C@H]1CN([C@@H](C)CO)C(=O)Cc2cc(NC(=O)Nc3ccccc3)ccc2O[C@@H]1CN(C)Cc1ccc(C(F)(F)F)cc1	none
CCCC(O)C#Cc1cnc2c(c1)C(=O)N([C@H](C)CO)C[C@H](C)[C@H](CN(C)S(=O)(=O)c1cccs1)O2 (some centres not stated)	none (no result: INS-1E rescue)
COC(=O)CCCCCCC(=O)N/N=C/C[C@@H](C)CCC=C(C)C	none
C[C@H](CO)N1C[C@H](C)[C@@H](CN(C)Cc2ccncc2)Oc2c(NC(=O)c3ccncc3)cccc2C1=O	none
C[C@@H]1CCCCO[C@@H](CN(C)C(=O)Nc2ccc(C(F)(F)F)cc2)[C@@H](C)CN([C@H](C)CO)C(=O)c2cc(NC(=O)Nc3ccccc3)ccc2O1	T cruzi intra 64
CN1C(=O)N[C@@H]2c3ccccc3O[C@@]1(CO)[C@@H]2COC(=O)c1ccccc1	none (no result: T cruzi intra, INS-1E rescue)
COc1ccc(/C=N/NC(=O)c2ccccc2O)cc1OC	none
C[C@@H]1CN([C@H](C)CO)C(=O)Cc2cc(NS(=O)(=O)c3ccc(F)cc3)ccc2O[C@@H]1CN(C)Cc1ccccc1	T cruzi intra 62.5

Screening data (PubChem)
